Assay results from ChEMBL document CHEMBL4680165, “β-Lactams with antiproliferative and antiapoptotic activity in breast and chemoresistant colon cancer cells” (Eur J Med Chem, 2020).
The source made the active and inactive calls. No cut-off for these calls is given here.

Assays:
HT-29 [1] = assay: Antiproliferative activity against human HT-29 cells assessed as reduction in cell viability after 72 hrs by alamar blue assay; format: functional, cell-based; details: HT-29, 72 h
Method in brief: (§1)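 Cells seeded at 5 x 10^3/well (MCF-7) or 1 x 10^4/well (HT-29, HEK-293T) and treated after 24 h with serial dilutions (0.001-100 µM) in 1% v/v ethanol vehicle. Alamar Blue 10% v/v added at 72 h, then 3-5 h at 37 °C in the dark; fluorescence ex 530/em 590 nm. Viability relative to vehicle; IC50 from dose-response curves; mean of three experiments in triplicate.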

HT-29 [2] = assay: Cell cycle arrest in human HT-29 cells assessed as accumulation at G2/M phase at 1 uM measured after 72 hrs by PI staining based flow cytometry analysis (reference value: 11 %); format: functional
Method in brief: (§2)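 Cells (1 × 10^5/well) were treated at 1 µM for 24, 48 and 72 h; vehicle was 0.1% v/v ethanol. Cells were trypsinised, fixed in ice-cold 70% ethanol overnight at −20 °C, then stained with PI (50 µg/mL) plus DNase-free RNase A (50 µg/mL) at 37 °C for 30 min. DNA content of 10,000 cells per group was read by flow cytometry at 488 nm.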

HT-29 [3] = assay: Antiangiogenic activity in human HT29 cells assessed as reduction in IL-1beta secretion at 5 uM after 24 hrs by ELISA; format: functional, cell-based
Method in brief: (§3)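 HT-29 cells at 5 x 10^4 per well, cultured 24 h and then exposed to 5 µM compound. Conditioned medium collected on ice and stored at -80 °C. Cytokines and angiogenic, vascular-injury and chemokine factors measured by multiplex panels with overnight supernatant incubation (Angiogenesis Panel 1 and Vascular Injury Panel 2 same day). Medium undiluted except 1:4 for Vascular Injury Panel 2. Secretion normalised to lysate protein by BCA.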

HT-29 [4] = assay: Cell cycle arrest in human HT-29 cells assessed as accumulation at G2/M phase at 1 uM measured by PI staining based flow cytometry analysis; format: functional; details: TDE = time-dependent effect; method in brief: as §2
MCF7 [5] = assay: Cell cycle arrest in human MCF7 cells assessed as accumulation at G2/M phase at 1 uM measured after 48 hrs by PI staining based flow cytometry analysis (reference value: 24 %); format: functional; method in brief: as §2
MCF7 [6] = assay: Antiproliferative activity against human MCF7 cells assessed as reduction in cell viability after 72 hrs by alamar blue assay; format: functional, cell-based; details: MCF7, 72 h; method in brief: as §1
HT-29 [7] = assay: Induction of apoptosis in human HT29 cells assessed as cell apoptosis at 1 uM after 72 hrs by Annexin V-FITC and propidium iodide staining based flow cytometry; format: functional
Method in brief: (§4)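 HT-29 cells were treated at 1 µM for 24, 48 and 72 h against an untreated control. Cells were stained with Annexin V in binding buffer (HEPES pH 7.4, NaCl, CaCl2) for 30 min on ice in the dark, washed, resuspended in PI-containing buffer and read at once by flow cytometry. Quadrants: early apoptotic, late apoptotic, necrotic (Annexin V−/PI+).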

MCF7 [8] = assay: Cell cycle arrest in human MCF7 cells assessed as accumulation at G2/M phase at 1 uM measured after 24 hrs by PI staining based flow cytometry analysis (reference value: 24 %); format: functional; method in brief: as §2
MCF7 [9] = assay: Induction of apoptosis in human MCF7 cells assessed as total apoptotic cells at 0.1 uM after 48 hrs by Annexin V-FITC and propidium iodide staining based flow cytometry (reference value: 10 %); format: functional
Method in brief: (§5)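 MCF-7 cells were seeded at 1 × 10^5 cells/mL and treated for 48 h at 0.01, 0.1 and 1 µM; vehicle was 0.1% v/v ethanol. Annexin V staining was done on ice in the dark for 30 min in HEPES/NaCl/CaCl2 binding buffer, followed by PI. Flow cytometry scored early apoptotic (Annexin V+/PI−) and late apoptotic (Annexin V+/PI+) cells; total apoptotic is Annexin V-positive cells.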

Bos taurus = species on record: Bos taurus; assay: Inhibition of bovine brain tubulin polymerization at 10 uM measured at 30 sec interval for 30 mins in presence of GTP by turbidimetry-based spectrophotometric method
HT-29 [10] = assay: Antiangiogenic activity in human HT29 cells assessed as reduction in VEGF secretion at 5 uM after 24 hrs by ELISA; format: functional, cell-based; method in brief: as §3
Tubulin (Homo sapiens) [11] = biological target: T1, Tubulin (Homo sapiens) (UniProt P68371+Q9H4B7+P0DPH7+P68366+Q13509+Q71U36+P04350+Q3ZCM7+P07437+P68363+Q9BQE3+Q6PEY2+Q13885+Q9BVA1+Q9BUF5); assay: Binding affinity to tubulin in human MCF7 cells assessed as inhibition of tubulin-EBI adduct formation preincubated for 2 hrs followed by EBI addition and measured after 1.5 hrs by Western blotting analysis; format: cell-based; details: time 3.5 hrs
Method in brief: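 MCF-7 cells (5 × 10^4/well) were incubated overnight, then given vehicle (0.1% v/v ethanol) or compound at 10 µM for 2 h. Selected wells then received EBI (100 µM) for 1.5 h. Cells were washed in ice-cold PBS, lysed in Laemmli buffer and run on SDS-PAGE. Blots were probed for β-tubulin and the β-tubulin–EBI adduct, with GAPDH as loading control. Three independent experiments.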

MCF7 [12] = assay: Cell cycle arrest in human MCF7 cells assessed as accumulation at sub-G1 phase at 1 uM measured after 72 hrs by PI staining based flow cytometry analysis; format: functional; method in brief: as §2
MCF7 [13] = assay: Induction of apoptosis in human MCF7 cells assessed as early apoptotic cells after 48 hrs by Annexin V-FITC and propidium iodide staining based flow cytometry; format: functional, cell-based; details: dose 10-1000 nM; method in brief: as §5
HEK-293T = assay: Antiproliferative activity against human HEK293T cells assessed as reduction in cell viability after 72 hrs by alamar blue assay; format: cell-based; method in brief: as §1
HT-29 [14] = assay: Induction of apoptosis in human HT29 cells assessed as cell apoptosis at 1 uM after 24 hrs by Annexin V-FITC and propidium iodide staining based flow cytometry; format: functional; method in brief: as §4
MCF7 [15] = assay: Induction of apoptosis in human MCF7 cells assessed as downregulation of Bcl-2 expression level measured after 48 hrs by Western blot analysis; format: functional, cell-based; details: dose 0.05-0.5 µM
Method in brief: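 MCF-7 cells (1 × 10^5 per flask) were treated at 0.05, 0.1 and 0.5 µM for 48 and 72 h; vehicle was 0.1% v/v ethanol. Lysis was in RIPA buffer with protease and phosphatase inhibitors. Equal protein (BCA) was run on 12% SDS-PAGE and blotted for Mcl-1, Bcl-2 and survivin, with GAPDH as loading control and ECL detection. Three independent experiments.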

MCF7 [16] = assay: Cell cycle arrest in human MCF7 cells assessed as accumulation at G2/M phase at 1 uM by PI staining based flow cytometry analysis; format: functional; details: TDE = time-dependent effect; method in brief: as §2
Tubulin (Homo sapiens) [17] = biological target: T1, Tubulin (Homo sapiens); assay: Induction of microtubule depolymerization in human MCF7 cells assessed as induction of cell rounding at 100 nM for 5 hrs by immunofluorescence staining based confocal microscopic analysis
Method in brief: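 MCF-7 cells were seeded at 1 × 10^5 cells/mL on chamber slides and treated at 0.01, 0.05 and 0.1 µM. Controls were vehicle (1% v/v ethanol), CA-4 (0.01 µM) and paclitaxel (1 µM). Cells were fixed and stained with anti-α-tubulin-FITC (DM1A) and Alexa Fluor 488, then counterstained with DAPI. Imaging was by confocal microscopy over three separate experiments.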

[18] = Selectivity index, ratio of IC50 for human MCF7 cells to IC50 for human HT-29 cells assessed as reduction in cell viability after 72 hrs by alamar blue assay; format: functional

IC50 (HT-29 [1]): 3 nM
IC50 (MCF7 [6]): 22 nM
Activity (Tubulin (Homo sapiens) [11]): Active
Activity (Tubulin (Homo sapiens) [17]): Active
SMILES: COc1ccc([C@H]2[C@H](O)C(=O)N2c2cc(OC)c(OC)c(OC)c2)cc1F
Activity (HT-29 [2]): 64%
Activity (HT-29 [3]): inactive
Activity (HT-29 [4]): Tde
Activity (MCF7 [5]): 75%
Activity (HT-29 [7]): 2%
Activity (MCF7 [8]): 66%
Activity (MCF7 [9]): 20%
inhibition (Bos taurus): Active
Activity (HT-29 [10]): inactive
Activity (MCF7 [12]): 15%
Activity (MCF7 [13]): Dose-dependent effect
IC50 (HEK-293T): > 50 µM
Activity (HT-29 [14]): 21%
Activity (MCF7 [15]): Dose-dependent effect
Activity (MCF7 [16]): Tde
Ratio IC50 [18]: 7.33
